The text below walks through data of ChEMBL document CHEMBL4513216, “Probing the Open Global Health Chemical Diversity Library for Multistage-Active Starting Points for Next-Generation Antimalarials” (ACS Infect Dis, 2020).

SMILES strings stand for the structures.

This series is described as follows: Toxicity liver stage against HepG2, at 10uM. The class given is cell-based. The arrangement: test concentration 10 uM, cell line HepG2-A16-CD81EGFP. The conditions noted are these: human, HepG2-A16-CD81EGFP cells; read-out: INHIBITION
The procedure, abridged: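 Uninfected HepG2-A16-CD81EGFP cells, 3 × 10^3 per well, 1536-well, plated on prespotted compound at 10 μM final, parasite-free screening media added to match infected plates; puromycin 10 μM positive, DMSO 0.5% negative; run in parallel with 48 h PbLuc assay at 37 °C, 5% CO2; viability by CellTiter-Glo luminescence, normalized to controls.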
`Cc1cc(C)c2nc(C)cc(C(=O)NCc3csc(N(C)C)n3)c2c1`: the cytotoxicity at 10 µM worked out at 13.5%.

On to `Cc1nc(C)n(CC2CCCN(Cc3cccc4c3OCCO4)C2)n1` (stereo unspecified), for which the cytotoxicity at 10 µM was -5.23%.

Regarding `COCC(=O)N1CCC(c2ccc(OC)cc2)C1` (stereo unspecified), the cytotoxicity at 10 µM was found to be 1.81%.

Regarding `O=c1cc(C2CCNCC2)nc(CCc2ccccn2)[nH]1`, the cytotoxicity at 10 µM is -0.226%.

With `Cc1nsc(NC(=O)N2CCCCC2CCCO)n1` (stereo unspecified), the cytotoxicity at 10 µM was -46.3%.

In the case of `O=C(CCc1cc2n(n1)CCCNC2)NCCS(=O)(=O)N1CCCC1`, the cytotoxicity at 10 µM is 0.698%.

Turning to `Cc1cc(CN2CCC(CNC(=O)c3ccc(O)c(Cl)c3)C2)[nH]n1` (stereo unspecified), the cytotoxicity at 10 µM came out at 13.3%.

Turning to `CC(C)c1n[nH]c(C2CN(C(=O)c3cc(C4CC4)[nH]n3)CCO2)n1` (stereo unspecified), the cytotoxicity at 10 µM is -5.95%.

In the case of `Cc1ccnc(C2CCN(C(=O)c3cnn(C)c3)CC2)n1`, the cytotoxicity at 10 µM is -4.15%.

Consider `CN(C)CC1CSCCCN1C(=O)c1ccc(C(C)(C)C)cc1` (stereo unspecified), for which the cytotoxicity at 10 µM was determined as 6.25%.

As for `CCOCCSc1nnc(-c2cn(CC)nc2OCC)n1C`, the cytotoxicity at 10 µM is -3.81%.

As to `O=C(c1cccc(-c2ccc(F)cc2)c1)N1CCCC(O)(CO)CC1` (stereo unspecified), the cytotoxicity at 10 µM is -4.77%.

As to `Cc1nc(CN2CCO[C@H]3[C@@H](OCc4cccnc4)CC[C@@H]32)cs1`, the cytotoxicity at 10 µM was -0.587%.

On to `CC(C)(C)c1cc(C(=O)N2CCC(c3cnccn3)CC2)[nH]n1`, for which the cytotoxicity at 10 µM was found to be 0.775%.

Take `CN(C(=O)c1ccncc1)c1nnc(C2CCOC2)s1` (stereo unspecified): the cytotoxicity at 10 µM worked out at 3.57%.

Consider `Cc1csc(CNC(=O)NCC(C)Cn2nc(C)cc2C)n1` (stereo unspecified), for which the cytotoxicity at 10 µM was 3.26%.

On to `Nc1ncc(C(=O)N2CCC(O)(CO)CC2)c(-c2ccccc2)n1`, for which the cytotoxicity at 10 µM was -144%.

For the compound `CS(=O)(=O)NCCNC(=O)C1(c2ccc(F)cc2)CC1`, the cytotoxicity at 10 µM turned out to be 1.93%.

As for `COCCCNC(=O)c1ccccc1S(C)(=O)=O`, the cytotoxicity at 10 µM was -2.83%.

On to `Cc1cc(S(C)(=O)=O)c(C)c(S(=O)(=O)NCC2CCCO2)c1` (stereo unspecified), for which the cytotoxicity at 10 µM was -8.02%.

With `COc1ncccc1CN1CCC2(CC1)CN(c1ccccn1)CCO2`, the cytotoxicity at 10 µM is -6.6%.

As to `COCCN1CCN(Cc2c(C)noc2C)Cc2ccc(C)nc21`, the cytotoxicity at 10 µM worked out at 3.47%.

For `CCCN1CCC2(C1)c1ccccc1S(=O)(=O)N2Cc1ccccc1` (stereo unspecified), the cytotoxicity at 10 µM came to 16.7%.

As for `O=C1CCN(C(=O)CCc2cc(Br)cs2)CCN1`, the cytotoxicity at 10 µM is -2.1%.

Turning to `CC(Cc1cccc(Cl)c1)NC(=O)Nc1cnn(CC(N)=O)c1` (stereo unspecified), the cytotoxicity at 10 µM was -15%.

On to `CCCN1CCN(C(=O)c2cc[nH]n2)[C@H]2CS(=O)(=O)C[C@H]21`, for which the cytotoxicity at 10 µM is 2.29%.

Take `FC1(F)CCN(c2ccccc2)CC12CCN(c1ncccn1)C2` (stereo unspecified): the cytotoxicity at 10 µM was determined as 3.71%.

On to `Cc1nc(C)c(C(C)NCc2c(C(C)C)nn(C)c2N(C)C)s1` (stereo unspecified), for which the cytotoxicity at 10 µM is -8.53%.

Take `OC1CCN(c2ccnc(NCCN3CCc4ccccc4C3)n2)C1` (stereo unspecified): the cytotoxicity at 10 µM was -11.8%.

Turning to `CCc1nc(CNC(C)Cn2cccn2)cs1` (stereo unspecified), the cytotoxicity at 10 µM was -4.67%.

`COCCN(C)C[C@@H]1CN(C(=O)c2ccc3c(c2)OCO3)C[C@@H]1CO`: the cytotoxicity at 10 µM worked out at 8.47%.

Turning to `CCc1nc(C(=O)N(CC)CC(=O)N(C)C)nn1-c1ccccc1Cl`, the cytotoxicity at 10 µM was 5.25%.

Take `CCOCC(=O)NCCc1nc(C)cc(C(F)(F)F)n1`: the cytotoxicity at 10 µM was -1.21%.

For `CN1[C@H](Cn2cncn2)C[C@@H]2CN(Cc3ccsc3)CC[C@@H]21`, the cytotoxicity at 10 µM was -118%.

Take `Cc1ccc(CN2CC[C@H]3CO[C@H](CN4CCCC4)[C@H]3C2)o1`: the cytotoxicity at 10 µM is -115%.

For the compound `Cc1nc(C(C)(C)C)sc1C(=O)NCCNc1ncccn1`, the cytotoxicity at 10 µM is -4.83%.

With `Cc1ncsc1C(=O)N1CCCC1c1c(C)nn(C)c1Cl` (stereo unspecified), the cytotoxicity at 10 µM was -1.9%.

Take `CC(NCc1nnc2n1CCCC2)C(=O)N1CCc2sccc2C1` (stereo unspecified): the cytotoxicity at 10 µM is -26.2%.

With `Cc1nnc(CN(Cc2ccccc2Cl)C2CCCC2)o1`, the cytotoxicity at 10 µM was determined as 0.256%.

Consider `O=C(C1CCCCC1)N1C[C@@H]2CCNC[C@@H]21`, for which the cytotoxicity at 10 µM is 3.47%.

Consider `CCC(=O)N1CCN(C(=O)Nc2cccc(N3CCOCC3)c2)CC1`, for which the cytotoxicity at 10 µM is -3.1%.

With `O=C1CC(c2ccc(C(F)(F)F)cc2)c2snc(C(=O)O)c2N1` (stereo unspecified), the cytotoxicity at 10 µM was 10.7%.

As for `Cc1nnsc1C(=O)N1CCN(C(=O)C2CCC2)[C@@H]2CS(=O)(=O)C[C@@H]21`, the cytotoxicity at 10 µM is -2%.

In the case of `O=C1N(Cc2ccncc2)CCC12CCCNC2` (stereo unspecified), the cytotoxicity at 10 µM stood at 4.26%.

On to `O=C(c1ccoc1)N1CCC2(CC1)COC(COc1ccccn1)C2` (stereo unspecified), for which the cytotoxicity at 10 µM is -123%.

For `CN(Cc1ccc(F)cc1)[C@@H]1CN(C(=O)c2cccs2)C[C@H]1O`, the cytotoxicity at 10 µM came out at 3.92%.

Turning to `Cc1nc2c(c(=O)n1C)CCN(Cc1cc3cc[nH]c3cn1)CC2`, the cytotoxicity at 10 µM is -9.56%.

Regarding `CCN(Cc1ccccc1)C1CCN(c2cc(C)nn2C)C1=O` (stereo unspecified), the cytotoxicity at 10 µM was -3.03%.

As for `CCc1nc(CN(C)C2CCN(Cc3ccc(Cl)s3)C2)no1` (stereo unspecified), the cytotoxicity at 10 µM was found to be 9.41%.

In the case of `O=C(NCC1(Sc2ccccc2)CC1)c1cc[nH]n1`, the cytotoxicity at 10 µM was -5.96%.

For the compound `Cc1oncc1C(=O)N[C@@H]1CN(c2ncccn2)C[C@@H]2CCCO[C@@H]21`, the cytotoxicity at 10 µM turned out to be 6.21%.

For the compound `CCNC(=O)[C@@H]1C[C@H](NC(=O)c2cncnc2C)CN1Cc1ccsc1`, the cytotoxicity at 10 µM is 2.12%.

In the case of `Cc1cc(C)n(C2CCCN(C(=O)C3=NN(C)C(=O)CC3)C2)n1` (stereo unspecified), the cytotoxicity at 10 µM was -9.21%.

Consider `CNC(=O)C1CCCN(C(=O)c2cncs2)C1` (stereo unspecified), for which the cytotoxicity at 10 µM came out at 4.94%.

Consider `CC1CN(C(=O)c2ccc(=O)n(C)c2)c2ccccc2NC1=O` (stereo unspecified), for which the cytotoxicity at 10 µM is -2.09%.

Take `COc1cc(C(=O)Nc2nc(C)no2)ccc1OC1CCCC1`: the cytotoxicity at 10 µM was -2.12%.

Take `Cn1ccnc1CN1CCC2(CC1)Cc1ccccc1CNC2=O`: the cytotoxicity at 10 µM was -1.6%.

For `O=C(Cc1cnccn1)N1CCC(c2nccn2CC2CC2)CC1`, the cytotoxicity at 10 µM is -7.54%.

For the compound `Cc1nccnc1CCC1COCCN1C(=O)CCc1c(C)noc1C` (stereo unspecified), the cytotoxicity at 10 µM is 5.7%.

As to `Cn1cc(CN2CCC3(CCCN3S(C)(=O)=O)CC2)cn1`, the cytotoxicity at 10 µM was determined as 1.59%.

Turning to `CCCNC(=O)COc1ccc(-c2ccccc2)nc1`, the cytotoxicity at 10 µM was determined as 6.16%.

For the compound `O=C1NC2(Cc3ccccc31)CN(CC1CCNCC1)C2`, the cytotoxicity at 10 µM was found to be 10.8%.

As for `O=C(C1CC1)N1CCN(c2ccc(-n3cncn3)nn2)CC1`, the cytotoxicity at 10 µM was -4.83%.

As for `Cc1ccnc(NCCNC(=O)c2ccccc2NCC(=O)O)c1`, the cytotoxicity at 10 µM was -12.7%.

As to `COCCNC(=O)[C@H]1C[C@@H]2CCN(Cc3ccoc3)C[C@H]2O1`, the cytotoxicity at 10 µM was 2.31%.

With `Cc1cnc(CCN(C)C(=O)c2cccc(N(C)C)c2)s1`, the cytotoxicity at 10 µM came to 2.05%.

Turning to `CC(C)N1CCn2c(nc3cc(C(N)=O)ccc32)C1`, the cytotoxicity at 10 µM is -11.3%.

Regarding `CCCS(=O)(=O)CCN1CCOC(c2ccsc2)C1` (stereo unspecified), the cytotoxicity at 10 µM was -2.69%.

Take `Cc1nn(C)c2c(N3CCN(C(=O)c4ccccc4)CC3)ncnc12`: the cytotoxicity at 10 µM came to 10.9%.

For the compound `CCCc1cc(C(=O)N2CCC3(CCCNC3=O)C2)cs1` (stereo unspecified), the cytotoxicity at 10 µM was -142%.

On to `O=C(Nc1ccc2scnc2c1)N1CCN([C@H]2CCCC[C@@H]2O)CC1`, for which the cytotoxicity at 10 µM is -53.6%.

For the compound `Cc1cnc(CN(C)C2CCN(Cc3ccccc3C#N)C2)o1` (stereo unspecified), the cytotoxicity at 10 µM turned out to be 1.08%.

`Cc1cccc(CN2CCOCC2c2[nH]ncc2C)n1` (stereo unspecified): the cytotoxicity at 10 µM came out at 6.91%.

With `CN(C)C(=O)C1(c2cnccn2)CCCN1C(=O)Cc1ccsc1` (stereo unspecified), the cytotoxicity at 10 µM is -1.84%.

In the case of `Cc1nn(C)c(C)c1OCC(=O)NCc1cccc(CO)c1`, the cytotoxicity at 10 µM is -7.73%.

Consider `O=C(NCC1(O)CCSCC1)c1nccc2ccccc12`, for which the cytotoxicity at 10 µM turned out to be 4.59%.

`CC(C)N(C)S(=O)(=O)c1ccc2c(c1)CCN(C(=O)c1cccnn1)C2`: the cytotoxicity at 10 µM is -1.22%.

For the compound `COc1ccccc1OC1(C(=O)O)CCN(c2nccnc2C)CC1`, the cytotoxicity at 10 µM is -10.4%.

Regarding `CNC(=O)C1CCN(c2nccc(CCC(F)(F)F)n2)C1` (stereo unspecified), the cytotoxicity at 10 µM was -11.4%.

In the case of `CN1CC(c2ccccc2)CC2(CCN(Cc3ncc[nH]3)CC2)C1` (stereo unspecified), the cytotoxicity at 10 µM was -1.21%.

As for `CC(Cc1ccc2c(c1)OCO2)c1cn(CCc2c[nH]cn2)nn1` (stereo unspecified), the cytotoxicity at 10 µM was determined as 8.66%.

For the compound `Cc1nnsc1C(=O)N1C[C@@H]2CC[C@H]1CN(c1cnccn1)C2`, the cytotoxicity at 10 µM worked out at 9.88%.

For `CN1CCN(c2cc(CNC(=O)c3ccc(=O)[nH]n3)ccn2)CC1`, the cytotoxicity at 10 µM is -15%.

For `CC(C)(C)C(O)CN1CCN(CCOCC(F)(F)F)CC1` (stereo unspecified), the cytotoxicity at 10 µM was -2.02%.

As for `Cc1noc(C)c1C(=O)NCc1ccc(N2CCOC(C)C2)nc1` (stereo unspecified), the cytotoxicity at 10 µM is -3.46%.

Turning to `NCC(=O)N1CCC(c2cncc(Oc3cccnc3)n2)CC1`, the cytotoxicity at 10 µM is -9.08%.

Turning to `CCc1cc(NCC(O)CN2CCCCC2)n2ncnc2n1` (stereo unspecified), the cytotoxicity at 10 µM is -7.45%.

Take `O=S1(=O)CCCN(Cc2ccccc2OCC(F)(F)F)CC1`: the cytotoxicity at 10 µM is 9.11%.

For `CS(=O)(=O)NCCCNC(=O)NCc1ccccc1`, the cytotoxicity at 10 µM was -3.54%.

For the compound `COc1ccc(CN(C)[C@@H]2COC[C@H]2c2ccc(F)cc2)c(OC)c1`, the cytotoxicity at 10 µM was found to be 8.54%.

Turning to `CCc1nc(CN2CCCC(N(C)CCn3cncn3)C2)no1` (stereo unspecified), the cytotoxicity at 10 µM was -6.5%.

Consider `CNC(=O)c1ccccc1NCc1ncnn1C`, for which the cytotoxicity at 10 µM was -0.393%.

For `CCOCC(=O)N1CC[C@H]2[C@@H]1CCC(=O)N2Cc1csc(C)n1`, the cytotoxicity at 10 µM is -85.2%.

As to `CN(C)Cc1nnc(C2CCN(c3ncccn3)CC2)n1C1CC1`, the cytotoxicity at 10 µM is -1.26%.

Regarding `CN(CCC#N)C(=O)CN1CCCN(Cc2noc(C3CC3)n2)CC1`, the cytotoxicity at 10 µM worked out at 6.39%.

With `CC(=O)N1CCCN(C(=O)NCC2(c3cccs3)CCCC2)CC1`, the cytotoxicity at 10 µM was determined as 3.23%.
